Measured values reported in paper PMC5974556 (ChemistryOpen, 2018).
Values after ≈ are worked out from the molar mass of the structure shown. Where a name gives a salt, the structure may show the parent alone. Marks after values point to notes of the source that are not given here.

What was measured:
[1] = tested on: EA.hy926 cells; assay: Mitochondria activity; assay type: cell-based; details: Homo sapiens, EA.hy 926, 72 h, read-out: EA.hy926 IC50 MTT
Outline: (§1)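 Cells kept in DMEM+glutamax with 1% NEAA, 1% P/S and 10% FBS at 37 °C, 10% CO2. Seeded 2×10^4 per well for 24 h, then exposed 72 h to test compound at various concentrations in serum-free medium, in triplicate. MTT (5 mg/mL in PBS) added for 2 h, formazan dissolved in DMSO, read at 570 nm. IC50 from % survival; doxorubicin control; MTT and SRB data pooled, mean ± SD, n≥6.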

[2] = tested on: EA.hy926 cells; assay: Protein content; assay type: cell-based; details: Homo sapiens, EA.hy 926, 72 h, read-out: EA.hy926 IC50 SRB
Outline: (§2)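 Seeded 2×10^4 cells per well for 24 h, then treated with or without test compound for three days, in triplicate. Fixed with 50% TCA for 1 h at 4 °C, washed and dried. Stained 30 min at 4 °C with 0.4% sulforhodamine B in 1% acetic acid, rinsed with 1% acetic acid. Dye redissolved in Tris buffer, absorbance read at 490 nm. Doxorubicin control; MTT and SRB data pooled, mean ± SD, n≥6.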

[3] = tested on: HT‐29 cells; assay: Mitochondria activity; assay type: cell-based; details: Homo sapiens, HT-29, 72 h, read-out: HT‐29 IC50 MTT
Outline: as §1

[4] = tested on: Caco‐2 cells; assay: Intracellular ROS; assay type: cell-based, human; details: protein content normalization, mean±SD, n≥3
Outline: (§3)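 Cells grown in DMEM+glutamax with 1% NEAA, 1% P/S and 10% FBS at 37 °C, 10% CO2. Seeded at 2×10^4 cells/well for 24 h, then confluent cells were exposed to test compound at 1 or 10 µM in serum-free medium, with NAC as control. Cells were washed, loaded with DCFH-DA for 30 min, then kept 1 h in phenol red-free DMEM. Fluorescence read at ex 485/em 535 nm, normalised to same-well SRB protein (490 nm) and given as % of untreated cells. Mean ± SD, n≥3; two-tailed t-test with unequal variances.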

[5] = tested on: Caco‐2 cells; assay: Mitochondria activity; assay type: cell-based; details: Homo sapiens, Caco-2, 72 h, read-out: Caco‐2 IC50 MTT
Outline: as §1

[6] = tested on: HT‐29 cells; assay: Protein content; assay type: cell-based; details: Homo sapiens, HT-29, 72 h, read-out: HT‐29 IC50 SRB
Outline: as §2

[7] = tested on: Caco‐2 cells; assay: Protein content; assay type: cell-based; details: Homo sapiens, Caco-2, 72 h, read-out: Caco‐2 IC50 SRB
Outline: as §2

[8] = tested on: EA.hy926 cells; assay: Intracellular ROS; assay type: cell-based; details: Homo sapiens; for activity at 1 µM: EA.hy 926, read-out: Intracellular ROS, percentage compared to the untreated control cells (ROS/SRB), EA.hy926, 1 μM; for activity at 10 µM: EA.hy 926, read-out: Intracellular ROS, percentage compared to the untreated control cells (ROS/SRB), EA.hy926, 10 μM
Outline: as §3

[9] = tested on: HepG2 cells; assay: Protein content; assay type: cell-based; details: Homo sapiens, HepG2, 72 h, read-out: HepG2 IC50 SRB
Outline: as §2

[10] = tested on: HepG2 cells; assay: Intracellular ROS; assay type: cell-based; details: Homo sapiens; for activity at 1 µM: HepG2, read-out: Intracellular ROS, percentage compared to the untreated control cells (ROS/SRB), HepG2, 1 μM; for activity at 10 µM: HepG2, read-out: Intracellular ROS, percentage compared to the untreated control cells (ROS/SRB), HepG2, 10 μM
Outline: as §3

[11] = tested on: HT‐29 cells; assay: Intracellular ROS; assay type: cell-based; details: Homo sapiens; for activity at 1 µM: HT-29, read-out: Intracellular ROS, percentage compared to the untreated control cells (ROS/SRB), HT‐29, 1 μM; for activity at 10 µM: HT-29, read-out: Intracellular ROS, percentage compared to the untreated control cells (ROS/SRB), HT‐29, 10 μM
Outline: as §3

[12] = Ferric reducing antioxidant power; details: chemical antioxidant capacity, n=3
Outline: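 FRAP reagent made from acetate buffer, TPTZ in ethanol and FeCl3·6H2O in dilute HCl, mixed 10:1:1, with TPTZ and iron solutions fresh daily. Sample mixed with reagent 1:9, absorbance read at 593 nm after 4 min. Values expressed as Trolox equivalents by linear regression on a Trolox standard curve; α-tocopherol positive control.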

[13] = Water solubility, shake flask method in 0.1 M phosphate buffer pH 6.8; assay type: physicochemical; details: 37 °C, pH 6.8, aqueous buffer, thermodynamic from solid
Outline: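 Excess solid added to 1 mL sodium phosphate buffer, pH 6.8. Two conditions: 90 min sonication at 37 °C, or 30 min sonication at 37 °C, 23 h shaking at 300 rpm, then 30 min sonication. Centrifuged 14000 rpm for 5 min, filtered (0.2 µm) at 37 °C and diluted in DMSO. Quantified by LC at maximum absorbance against standard curves; independent triplicates.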

[14] = tested on: HepG2 cells; assay: Mitochondria activity; assay type: cell-based; details: Homo sapiens, HepG2, 72 h, read-out: HepG2 IC50 MTT
Outline: as §1

SMILES | IC50 [1] [µM] | IC50 [2] [µM] | IC50 [3] [µM] | Intracellular ROS, percentage compared to the untreated control cells (ROS/SRB), Caco‐2, 1 μM [4] | Intracellular ROS, percentage compared to the untreated control cells (ROS/SRB), Caco‐2, 10 μM [4] | IC50 [5] [µM] | IC50 [6] [µM] | IC50 [7] [µM] | activity at 1 µM [8] [%] | activity at 10 µM [8] [%] | IC50 [9] [µM] | activity at 1 µM [10] [%] | activity at 10 µM [10] [%] | activity at 1 µM [11] [%] | activity at 10 µM [11] [%] | FRAP [12] [Trolox equiv per μM] | solubility at 90 min [13] [µM] | solubility at 24 h [13] [µM] | IC50 [14] [µM]
O=C(/C=C(O)/C=C/c1c[nH]c2ccccc12)/C=C/c1c[nH]c2ccccc12 [compound 3, (1E,4Z,6E)‐5‐Hydroxy‐1,7‐di(1H‐indol‐3‐yl)hepta‐1,4,6‐trien‐3‐one] | 11.7 ± 4.6 | 15.2 ± 5.9 | 11.5 ± 6.7 | 95.7±7.3% | 110.3±6.5^[b] % | 3.3 ± 0.3 | 15.3 ± 6.6 | 2.1 ± 0.6 | 111 ± 7.5 | 218 ± 20.3 | 10.4 ± 1.5 | 129 ± 8 | 382 ± 34 | 141 ± 21.3 | 125 ± 12 | 0.27 | 19 ± 0.2 (≈ 6.73 µg/mL) | 11.1 ± 0.1 (≈ 3.93 µg/mL) | 10 ± 1.7
Cc1c(C)c2c(c(C)c1O)CC[C@@](C)(CCC[C@H](C)CCC[C@H](C)CCCC(C)C)O2 [α‐tocopherol, reference compound] | – | – | – | – | – | – | – | – | – | – | – | – | – | – | – | 0.76 | – | – | –
O=C(/C=C(/C=C/c1cccnc1)NCCO)/C=C/c1cccnc1 [5 e, (1E,4Z,6E)‐5‐(2‐Hydroxyethylamino)‐1,7‐di(pyridin‐3‐yl)hepta‐1,4,6‐trien‐3‐one] | > 75 | > 75 | > 75 | 111.4±8.9% | 118.6±2.8^[c] % | > 75 | > 75 | > 75 | 102 ± 1.6 | 115 ± 7.6 | > 75 | 88.6 ± 15.2 | 92.1 ± 5.1 | 93.9 ± 5.5 | 110 ± 3.7 | 0.04 | 4350 ± 260 (≈ 1400 µg/mL) | 4850 ± 140 (≈ 1560 µg/mL) | > 75
COCCNC(=C\C(=O)/C=C/c1cccnc1)/C=C/c1cccnc1 [5 c, (1E,4Z,6E)‐5‐(2‐Methoxyethylamino)‐1,7‐di(pyridin‐3‐yl)hepta‐1,4,6‐trien‐3‐one] | 60 ± 10.5 | 63 ± 8.3 | 55.3 ± 12.5 | 102.4±8.8% | 243.2±17.5^[b] % | 53.8 ± 0.6 | 46 ± 15.8 | 49.1 ± 0.6 | 83.7 ± 6.7 | 89.5 ± 2.7 | 66.4 ± 1.3 | 94.8 ± 4 | 88.4 ± 5.3 | 100 ± 5.8 | 88.1 ± 3.6 | 0.00 | 895 ± 18 (≈ 300 µg/mL) | 2280 ± 174 (≈ 766 µg/mL) | 56.7 ± 3.7
O=C(/C=C(O)/C=C/c1ccc[nH]1)/C=C/c1ccc[nH]1 [compound 4, (1E,4Z,6E)‐5‐Hydroxy‐1,7‐di(1H‐pyrrol‐2‐yl)hepta‐1,4,6‐trien‐3‐one] | 8.3 ± 0.9 | 9 ± 2.2 | 8.9 ± 0.5 | 110.2±9.5^[b] % | 124.3±8.7^[c] % | 7.5 ± 1.6 | 9.6 ± 0.5 | 9.7 ± 0.6 | 295 ± 38.5 | 165 ± 18.9 | 9.8 ± 1.5 | 75.6 ± 14.6 | 121 ± 26.1 | 105 ± 6.3 | 121 ± 8.7 | 0.79 | 84.8 ± 2.8 (≈ 21.6 µg/mL) | 74.2 ± 1.3 (≈ 18.9 µg/mL) | 8.2 ± 0.9
O=C1C=C(/C=C/c2cccnc2)N(CCCO)C(c2cccnc2)C1 (centres unmarked) [6 f, (E)‐1‐(3‐Hydroxypropyl)‐2‐(pyridin‐3‐yl)‐6‐[2‐(pyridin‐3‐yl)vinyl]‐2,3‐dihydropyridin‐4(1H)‐one] | > 75 | > 75 | > 75 | 100.5±2.4% | – | > 75 | > 75 | > 75 | 101 ± 1.3 | 106 ± 9.9 | > 75 | 88.8 ± 10.4 | 106 ± 13.1 | 111 ± 8.1 | 106 ± 4.1 | 0.00 | 2460 ± 57.2 (≈ 826 µg/mL) | 5000 ± 137 (≈ 1680 µg/mL) | > 75
CC(=O)N[C@@H](CS)C(=O)O [N‐acetyl‐L‐cysteine, reference compound] | – | – | – | 55.7±5.8^[c] % | 47.8±2.6^[c] % | > 75 | – | > 75 | 79.6 ± 11.1 | 79.6 ± 7.4 | – | 73.1 ± 2.7 | 70.5 ± 3.1 | 90.1 ± 12 | 87.7 ± 3.7 | – | – | – | –
COc1cccc2c1C(=O)c1c(O)c3c(c(O)c1C2=O)C[C@@](O)(C(=O)CO)C[C@@H]3O[C@H]1C[C@H](N)[C@H](O)[C@H](C)O1 [Dox, doxorubicin hydrochloride, reference compound] | 1.4 ± 0.5 | 1.4 ± 0.3 | 4 ± 0.9 | – | – | 11.1 ± 1 | 3.5 ± 0.4 | 12.1 ± 0.8 | – | – | 2.5 ± 1.2 | – | – | – | – | – | – | – | 5.5 ± 1.4
